According to ChEMBL document CHEMBL1629704, “Inhibition of dengue virus by an ester prodrug of an adenosine analog” (Antimicrob Agents Chemother, 2010):
Active and inactive are the calls of the source. The calls are words filed in the database; no cut-off is given here.

Columns and labels:
dengue virus type 1 = assay: Antiviral activity against Dengue virus 1 MY10245 infected in human A549 cells by CFI assay; format: functional, organism-based
In short: (§1)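 CFI assay: A549 cells seeded 2 × 10^4/well, infected next day (MOI 0.3 for DENV-2) with compound-virus mixture for 1 h, then refed with compound-containing medium. On day 2 cells were methanol-fixed at 4°C and intracellular E protein detected by ELISA (4G2 primary, HRP anti-mouse secondary). EC50 is the average of two independent experiments.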

dengue virus type 2 [1] = assay: Antiviral activity against Dengue virus 2 MY10340 infected in human A549 cells by CFI assay; format: functional, organism-based; in short: as §1
dengue virus type 3 = assay: Antiviral activity against Dengue virus 3 MY22366 infected in human A549 cells by CFI assay; format: functional, organism-based; in short: as §1
dengue virus type 4 = assay: Antiviral activity against Dengue virus 4 MY22713 infected in human A549 cells by CFI assay; format: functional, organism-based; in short: as §1
dengue virus type 2 [2] = assay: Antiviral activity against Dengue virus 2 NGC infected in human PBMC cells by plaque assay; format: functional, organism-based
Mus musculus = assay: Cmax in CD-1 mouse assessed as NITD449 level at 24.2 mg/kg, po by LC-MS-MS analysis; format: ADME, organism-based; parameters: dose 24.2 mg/kg, route oral; conditions: in vivo
In short: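 Female CD-1 mice given the prodrug orally, formulated in 10% ethanol, 30% PEG 400, 60% D5W. Blood from three animals at 0.08, 0.25, 0.5, 1, 2, 4, 8, 16, 24 h; heparinized plasma extracted with acetonitrile-methanol-acetic acid. Parent nucleoside was quantified by LC-MS-MS (MRM, LLOQ 9.2 ng/ml) and noncompartmental analysis was run. F = dose-corrected AUC p.o./AUC i.v., with i.v. parent at 5 mg/kg.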

Rattus norvegicus [3] = assay: Cmax in Wistar rat assessed as NITD449 level at 26.5 mg/kg, po by LC-MS-MS analysis; format: ADME, organism-based; parameters: dose 26.5 mg/kg, route oral; conditions: in vivo
In short: (§2)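 Female Wistar rats, fasted overnight until 4 h postdose, given the prodrug orally in 10% ethanol, 30% PEG 400, 60% D5W. Serial blood from groups of three at 0.17–48 h. Parent nucleoside in plasma was measured by LC-MS-MS (LLOQ 9.2 ng/ml) with noncompartmental analysis. F was corrected for dose against parent i.v. at 5.9 mg/kg.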

Rattus norvegicus [4] = assay: AUC (0 to infinity) in Wistar rat assessed as NITD449 level at 26.5 mg/kg, po by LC-MS-MS analysis; format: ADME, organism-based, Plasma; parameters: time infinity, dose 26.5 mg/kg, route oral; conditions: in vivo; in short: as §2
Rattus norvegicus [5] = assay: Cmax in Wistar rat assessed as NITD449 level at 84.1 mg/kg, po by LC-MS-MS analysis; format: ADME, organism-based; parameters: dose 84.1 mg/kg, route oral; conditions: in vivo
In short: (§3)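 Fasted female Wistar rats were dosed orally with the prodrug in 20% solutol HS15, 30% PEG 300, 50% 100 mM citrate pH 3. Groups of three were serially bled 0.17–48 h. Plasma parent levels came from LC-MS-MS (MRM, LLOQ 9.2 ng/ml) and noncompartmental modeling. F used dose-corrected AUC versus parent i.v. at 5.9 mg/kg.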

Rattus norvegicus [6] = assay: Tmax in Wistar rat assessed as NITD449 level at 84.1 mg/kg, po by LC-MS-MS analysis; format: ADME, organism-based; parameters: dose 84.1 mg/kg, route oral; conditions: in vivo; in short: as §3
Rattus norvegicus [7] = assay: AUC (0 to infinity) in Wistar rat assessed as NITD449 level at 84.1 mg/kg, po by LC-MS-MS analysis; format: ADME, organism-based, Plasma; parameters: time infinity, dose 84.1 mg/kg, route oral; conditions: in vivo; in short: as §3
Rattus norvegicus [8] = assay: Oral bioavailability in Wistar rat assessed as NITD449 level at 84.1 mg/kg by LC-MS-MS analysis; format: ADME, organism-based; conditions: in vivo; in short: as §3
dengue virus type 2 [9] = assay: Antiviral activity against Dengue virus 2 NGC infected in african green monkey Vero cells at 12.5 uM after 48 hrs by plaque assay; format: functional
In short: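 Titer reduction: Vero cells (4 × 10^5/well) infected 24 h after seeding at MOI 0.1 and treated immediately with compound. Culture medium was collected 48 h postinfection and titered by plaque assay; n = 3, mean ± SD.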

Hepatitis C virus = assay: Antiviral activity against HCV subtype 1b infected in human Huh-7 cells after 48 hrs by luciferase assay; format: functional, organism-based; conditions: Hepacivirus hominis, genotype 1b
In short: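 Huh-7 cells bearing a luciferase-reporting HCV genotype 1b replicon were incubated with compound. Luciferase was read at 48 h posttreatment and efficacy estimated from signal reduction; n = 3.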

dengue virus type 2 [10] = assay: Antiviral activity against Dengue virus-2 NGC infected in hamsters BHK21 cells assessed as inhibition of viral RNA synthesis at 1 uM after 2 to 4 hrs of infection by luciferase assay; format: functional, organism-based; conditions: BHK-21
dengue virus type 2 [11] = assay: Antiviral activity against Dengue virus-2 NGC infected in hamsters BHK21 cells assessed as inhibition of viral RNA synthesis at 3 uM after 2 to 4 hrs of infection by luciferase assay; format: functional, organism-based; conditions: BHK-21
dengue virus type 2 [12] = assay: Antiviral activity against Dengue virus-2 NGC infected in hamsters BHK21 cells assessed as inhibition of viral RNA synthesis at 1 uM after 24 to 40 hrs of infection by luciferase assay; format: functional, organism-based; conditions: BHK-21
In short: (§4)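 DENV-2 luciferase replicon (structural genes deleted) RNA was electroporated into BHK-21 cells, then cells were immediately incubated with compound. Luciferase was read at time points. Signals at 2–4 h p.t. reflect input translation and at 24–40 h p.t. reflect RNA synthesis; n = 3, mean ± SD.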

dengue virus type 2 [13] = assay: Antiviral activity against Dengue virus-2 NGC infected in hamsters BHK21 cells assessed as inhibition of viral RNA synthesis at 3 uM after 24 to 40 hrs of infection by luciferase assay; format: functional, organism-based; conditions: BHK-21; in short: as §4
dengue virus type 2 [14] = assay: Antiviral activity against Dengue virus 2 NGC infected in human A549 cells after 2 days by CFI assay in presence of 40 mg/ml human serum albumin; format: functional, organism-based; conditions: A549, 48 h
In short: (§5)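 Modified CFI: A549 cells infected with DENV-2 New Guinea C (MOI 0.3) for 1 h without compound. Inoculum then replaced with medium containing compound dilutions plus the stated HSA and/or AGP. On day 2, cells methanol-fixed and intracellular E protein detected by ELISA (4G2 primary, HRP anti-mouse secondary); EC50 derived.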

dengue virus type 2 [15] = assay: Antiviral activity against Dengue virus 2 NGC infected in human A549 cells after 2 days by CFI assay in presence of 2 mg/ml alpha-1-acid glycoprotein; format: functional, organism-based; conditions: A549, 48 h; in short: as §5
dengue virus type 2 [16] = assay: Antiviral activity against Dengue virus 2 TSV01 infected in AG129 mouse assessed as reduced viremia by 3 mg/kg, po BID for 3 days measured on day 4 by plaque assay; format: functional
In short: (§6)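 AG129 mice (lacking IFN-α/β and IFN-γ receptors) were inoculated i.p. with 2 × 10^6 PFU DENV-2 in 0.4 ml. Immediately afterwards, 0.2 ml compound in ethanol-PEG-D5W (10:30:60) was given by oral gavage twice daily for 3 days. Day-4 blood viremia was measured by plaque assay; 6 or 8 mice per group.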

dengue virus type 2 [17] = assay: Antiviral activity against Dengue virus 2 TSV01 infected in AG129 mouse assessed as reduced viremia by 10 mg/kg, po BID for 3 days measured on day 4 by plaque assay; format: functional; in short: as §6
dengue virus type 2 [18] = assay: Antiviral activity against Dengue virus 2 TSV01 infected in AG129 mouse assessed as reduced viremia by 25 mg/kg, po BID for 3 days measured on day 4 by plaque assay; format: functional; in short: as §6
Rattus norvegicus [19] = assay: Toxicity in Wistar rat at 30 mg/kg/day, po for 2 weeks; format: organism-based; parameters: route oral; conditions: in vivo, 336 h
In short: (§7)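 Male Wistar rats, 10 weeks old, dosed orally daily for 2 weeks; five per dose group. Clinical signs, body weight and mortality were monitored.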

Rattus norvegicus [20] = assay: Toxicity in Wistar rat at 75 mg/kg/day, po for 2 weeks; format: organism-based; parameters: route oral; conditions: in vivo, 336 h; in short: as §7

## C#C[C@@]1(O)[C@H](OC(=O)C(C)C)[C@@H](COC(=O)C(C)C)O[C@H]1n1cc(C(N)=O)c2c(N)ncnc21
Dengue virus type 1
  EC50: 540 nM
Dengue virus type 2 [1]
  EC50: 570 nM
Dengue virus type 3
  EC50: 540 nM
Dengue virus type 4
  EC50: 710 nM
Dengue virus type 2 [2]
  EC50: 100 nM
Mus musculus
  Cmax: 6.01 µM
Rattus norvegicus [3]
  Cmax: 3.65 µM
Rattus norvegicus [4]
  AUC: 13.7 µM·h
Rattus norvegicus [5]
  Cmax: 14.2 µM
Rattus norvegicus [6]
  Tmax: 30 min
Rattus norvegicus [7]
  AUC: 33.5 µM·h
Rattus norvegicus [8]
  F: 10%
Dengue virus type 2 [9]
  fold change (FC): 1000
Hepatitis C virus
  Activity: Active
Dengue virus type 2 [10]
  Activity: Active
Dengue virus type 2 [11]
  Activity: Active
Dengue virus type 2 [12]
  Activity: Active
Dengue virus type 2 [13]
  Activity: Active
Dengue virus type 2 [14]
  EC50: 790 nM
Dengue virus type 2 [15]
  EC50: 760 nM
Dengue virus type 2 [16]
  fold change (FC): 2.7
Dengue virus type 2 [17]
  fold change (FC): 4.4
Dengue virus type 2 [18]
  fold change (FC): 30
Rattus norvegicus [19]
  Activity: Toxic
Rattus norvegicus [20]
  Activity: Toxic
